Legend:
[1] = target: CREB-binding protein/Histone acetyltransferase p300 (Homo sapiens, UniProt Q09472+Q92793); test: Inhibition of p300/CBP in human 22Rv1 cells assessed as reduction in H3K18Ac level incubated for 24 hrs by Hoechst 33342 staining based high content microscopy analysis; format: cell-based
Summary of the method: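 Cells received an 8-point half-log dilution series from 10 µM. They were then fixed in 10% formaldehyde (10 min, RT), permeabilised with 0.1% Triton X-100 and blocked with 1% BSA for 1 h. Primary antibodies were applied overnight at 4 °C, followed by Alexa488 anti-rabbit, Alexa555 anti-mouse and Hoechst 33342 for 1 h. Fifteen fields per well were imaged and average mean intensity taken. EC50 came from a sigmoidal fit.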

[2] = target: Serine/threonine-protein kinase D3 (Homo sapiens, UniProt O94806); test: Inhibition of PRKCN (unknown origin)
[3] = target: Dual specificity mitogen-activated protein kinase kinase 2 (Homo sapiens, UniProt P36507); test: Inhibition of MEK2 (unknown origin)
[4] = test system: EOL1; test: Antiproliferative activity against human EOL-1 cells assessed as inhibition of cell viability incubated for 3 to 5 days by Celltiter-Glo luminescent assay; format: functional, cell-based
[5] = Anti-tumor activity against human LuCaP-77 CR cell xenografted in SCID mouse assessed as tumor growth inhibition administered for 21 days relative to control; format: functional; conditions: time 21 day
[6] = target: Serine/threonine-protein kinase B-raf (Homo sapiens, UniProt P15056); test: Inhibition of B-Raf (unknown origin)
[7] = test system: HCC1806; test: Antiproliferative activity against human HCC1806 cells assessed as inhibition of cell viability incubated for 3 to 5 days by Celltiter-Glo luminescent assay; format: functional, cell-based
[8] = test system: DOHH-2; test: Antiproliferative activity against human DOHH-2 cells assessed as inhibition of cell viability incubated for 3 to 5 days by Celltiter-Glo luminescent assay; format: functional, cell-based
[9] = test system: RL; test: Antiproliferative activity against human RL cells assessed as inhibition of cell viability incubated for 3 to 5 days by Celltiter-Glo luminescent assay; format: functional, cell-based
[10] = test system: HCC1395; test: Antiproliferative activity against human HCC1395 cells assessed as inhibition of cell viability incubated for 3 to 5 days by Celltiter-Glo luminescent assay; format: functional, cell-based
[11] = AUC in CB17 SCID mouse xenografted with LuCaP-77 CR cell at 50 mg/kg, ip administered for 7 days; format: ADME, organism-based; conditions: in vivo, time 7 day
[12] = target: Activated CDC42 kinase 1 (Homo sapiens, UniProt Q07912); test: Inhibition of TNK2 (unknown origin)
[13] = target: Aurora kinase A (Homo sapiens, UniProt O14965); test: Inhibition of Aurora2 (unknown origin)
[14] = test system: AMO1; test: Antiproliferative activity against human AMO1 cells assessed as inhibition of cell viability incubated for 3 to 5 days by Celltiter-Glo luminescent assay; format: functional, cell-based
[15] = target: Histone acetyltransferase p300 (Homo sapiens, UniProt Q09472)
[16] = target: Calcium/calmodulin-dependent protein kinase kinase 2 (Homo sapiens, UniProt Q96RR4); test: Inhibition of CAMKK2 (unknown origin)
[17] = AUC in CB17 SCID mouse xenografted with LuCaP-77 CR cell at 200 mg/kg, ip administered for 7 days; format: ADME, organism-based; conditions: in vivo, time 7 day
[18] = test system: Farage; test: Antiproliferative activity against human Farage cells assessed as inhibition of cell viability incubated for 3 to 5 days by Celltiter-Glo luminescent assay; format: functional, cell-based
[19] = cells; conditions: Homo sapiens, SC-1
[20] = target: Ca2+ channel (L, dihydropyridine site) (Homo sapiens, UniProt O60840+Q01668+Q13698+Q13936); test: Inhibition of Ca2+ channel (L, dihydropyridine site) (unknown origin) at 10 uM by radioligand binding assay relative to control; format: protein assay
[21] = target: Tyrosine-protein kinase ABL1 (Homo sapiens, UniProt P00519); test: Inhibition of Abl (unknown origin)
[22] = target: Epidermal growth factor receptor (Homo sapiens, UniProt P00533); test: Inhibition of EGFR (unknown origin)
[23] = test system: SK-MEL-24; test: Antiproliferative activity against human SK-MEL-24 cells assessed as inhibition of cell viability incubated for 3 to 5 days by Celltiter-Glo luminescent assay; format: functional, cell-based
[24] = test system: OPM-2; test: Antiproliferative activity against human OPM-2 cells assessed as inhibition of cell viability incubated for 3 to 5 days by Celltiter-Glo luminescent assay; format: functional, cell-based
[25] = test system: SU-DHL-8; test: Antiproliferative activity against human SU-DHL-8 cells assessed as inhibition of cell viability incubated for 3 to 5 days by Celltiter-Glo luminescent assay; format: functional, cell-based
[26] = test system: NCI-H128; test: Antiproliferative activity against human NCI-H128 cells assessed as inhibition of cell viability incubated for 3 to 5 days by Celltiter-Glo luminescent assay; format: functional, cell-based

Sequence of Serine/threonine-protein kinase D3 (O94806 whole entry): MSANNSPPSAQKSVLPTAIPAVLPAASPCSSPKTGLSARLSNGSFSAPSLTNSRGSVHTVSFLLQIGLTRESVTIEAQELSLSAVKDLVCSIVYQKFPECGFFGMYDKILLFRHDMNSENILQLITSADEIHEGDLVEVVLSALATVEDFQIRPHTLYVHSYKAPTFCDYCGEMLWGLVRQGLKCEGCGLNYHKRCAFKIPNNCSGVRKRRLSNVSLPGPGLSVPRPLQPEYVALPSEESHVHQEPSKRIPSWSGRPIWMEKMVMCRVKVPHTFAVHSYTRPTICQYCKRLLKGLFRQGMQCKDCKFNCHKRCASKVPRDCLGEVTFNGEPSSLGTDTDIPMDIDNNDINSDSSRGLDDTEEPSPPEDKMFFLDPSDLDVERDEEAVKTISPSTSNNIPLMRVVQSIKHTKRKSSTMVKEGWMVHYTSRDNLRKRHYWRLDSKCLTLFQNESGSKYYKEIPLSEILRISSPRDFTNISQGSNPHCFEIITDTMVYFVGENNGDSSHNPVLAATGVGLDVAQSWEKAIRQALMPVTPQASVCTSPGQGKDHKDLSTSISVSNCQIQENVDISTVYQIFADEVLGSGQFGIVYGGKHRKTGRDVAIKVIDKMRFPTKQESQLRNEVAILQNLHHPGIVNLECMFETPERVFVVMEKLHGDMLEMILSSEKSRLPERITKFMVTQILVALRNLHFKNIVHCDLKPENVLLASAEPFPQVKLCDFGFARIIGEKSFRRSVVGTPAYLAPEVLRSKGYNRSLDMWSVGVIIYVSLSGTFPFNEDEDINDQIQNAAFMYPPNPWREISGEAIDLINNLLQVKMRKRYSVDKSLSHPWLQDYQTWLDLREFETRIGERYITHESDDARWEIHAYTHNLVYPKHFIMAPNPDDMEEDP
Sequence of Dual specificity mitogen-activated protein kinase kinase 2 (P36507 whole entry): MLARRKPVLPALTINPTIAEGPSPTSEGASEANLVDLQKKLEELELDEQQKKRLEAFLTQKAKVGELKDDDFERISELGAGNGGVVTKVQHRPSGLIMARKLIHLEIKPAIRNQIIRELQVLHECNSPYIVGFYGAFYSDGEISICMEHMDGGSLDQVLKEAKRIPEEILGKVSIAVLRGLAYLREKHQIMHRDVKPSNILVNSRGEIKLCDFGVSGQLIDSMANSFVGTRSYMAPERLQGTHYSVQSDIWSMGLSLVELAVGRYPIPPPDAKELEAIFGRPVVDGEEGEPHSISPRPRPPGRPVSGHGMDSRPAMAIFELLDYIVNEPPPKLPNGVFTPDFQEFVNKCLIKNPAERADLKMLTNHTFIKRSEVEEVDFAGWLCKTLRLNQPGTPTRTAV
Sequence of Serine/threonine-protein kinase B-raf (P15056 whole entry): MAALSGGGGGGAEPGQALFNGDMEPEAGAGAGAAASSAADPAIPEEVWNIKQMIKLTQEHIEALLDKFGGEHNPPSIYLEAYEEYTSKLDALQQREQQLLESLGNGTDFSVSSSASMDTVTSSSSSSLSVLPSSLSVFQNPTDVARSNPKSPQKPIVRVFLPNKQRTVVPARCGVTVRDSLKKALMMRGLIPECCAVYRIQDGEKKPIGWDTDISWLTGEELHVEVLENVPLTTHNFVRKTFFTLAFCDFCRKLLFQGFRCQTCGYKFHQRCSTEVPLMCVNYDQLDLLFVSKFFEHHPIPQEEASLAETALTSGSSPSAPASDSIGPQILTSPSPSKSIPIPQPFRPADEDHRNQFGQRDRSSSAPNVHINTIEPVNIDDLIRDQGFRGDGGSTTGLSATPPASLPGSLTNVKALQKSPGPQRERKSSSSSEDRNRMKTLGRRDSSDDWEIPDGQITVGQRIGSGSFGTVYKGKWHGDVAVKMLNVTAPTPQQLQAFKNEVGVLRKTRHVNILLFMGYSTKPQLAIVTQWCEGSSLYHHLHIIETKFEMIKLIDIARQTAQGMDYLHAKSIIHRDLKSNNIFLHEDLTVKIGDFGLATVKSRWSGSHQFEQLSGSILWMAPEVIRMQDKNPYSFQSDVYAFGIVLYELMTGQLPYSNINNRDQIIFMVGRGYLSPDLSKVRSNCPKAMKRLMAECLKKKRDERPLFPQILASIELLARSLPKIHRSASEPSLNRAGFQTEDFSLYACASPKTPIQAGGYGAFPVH
Sequence of Calcium/calmodulin-dependent protein kinase kinase 2 (Q96RR4 whole entry): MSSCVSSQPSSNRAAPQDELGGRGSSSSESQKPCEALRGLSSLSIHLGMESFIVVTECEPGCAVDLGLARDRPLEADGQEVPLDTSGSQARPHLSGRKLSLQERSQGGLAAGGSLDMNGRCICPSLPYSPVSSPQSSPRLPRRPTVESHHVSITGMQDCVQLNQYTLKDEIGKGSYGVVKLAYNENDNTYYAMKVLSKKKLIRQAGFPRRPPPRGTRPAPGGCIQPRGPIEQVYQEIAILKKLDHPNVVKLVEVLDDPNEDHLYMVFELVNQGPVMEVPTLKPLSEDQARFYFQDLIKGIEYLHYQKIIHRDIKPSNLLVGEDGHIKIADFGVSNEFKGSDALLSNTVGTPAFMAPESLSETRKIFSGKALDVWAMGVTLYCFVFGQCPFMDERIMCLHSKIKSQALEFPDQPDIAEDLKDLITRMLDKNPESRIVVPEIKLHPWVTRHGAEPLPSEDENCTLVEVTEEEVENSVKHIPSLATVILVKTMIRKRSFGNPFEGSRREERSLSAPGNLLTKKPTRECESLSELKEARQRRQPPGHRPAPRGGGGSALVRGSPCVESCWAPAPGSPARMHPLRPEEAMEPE
Sequence of Activated CDC42 kinase 1 (Q07912 whole entry): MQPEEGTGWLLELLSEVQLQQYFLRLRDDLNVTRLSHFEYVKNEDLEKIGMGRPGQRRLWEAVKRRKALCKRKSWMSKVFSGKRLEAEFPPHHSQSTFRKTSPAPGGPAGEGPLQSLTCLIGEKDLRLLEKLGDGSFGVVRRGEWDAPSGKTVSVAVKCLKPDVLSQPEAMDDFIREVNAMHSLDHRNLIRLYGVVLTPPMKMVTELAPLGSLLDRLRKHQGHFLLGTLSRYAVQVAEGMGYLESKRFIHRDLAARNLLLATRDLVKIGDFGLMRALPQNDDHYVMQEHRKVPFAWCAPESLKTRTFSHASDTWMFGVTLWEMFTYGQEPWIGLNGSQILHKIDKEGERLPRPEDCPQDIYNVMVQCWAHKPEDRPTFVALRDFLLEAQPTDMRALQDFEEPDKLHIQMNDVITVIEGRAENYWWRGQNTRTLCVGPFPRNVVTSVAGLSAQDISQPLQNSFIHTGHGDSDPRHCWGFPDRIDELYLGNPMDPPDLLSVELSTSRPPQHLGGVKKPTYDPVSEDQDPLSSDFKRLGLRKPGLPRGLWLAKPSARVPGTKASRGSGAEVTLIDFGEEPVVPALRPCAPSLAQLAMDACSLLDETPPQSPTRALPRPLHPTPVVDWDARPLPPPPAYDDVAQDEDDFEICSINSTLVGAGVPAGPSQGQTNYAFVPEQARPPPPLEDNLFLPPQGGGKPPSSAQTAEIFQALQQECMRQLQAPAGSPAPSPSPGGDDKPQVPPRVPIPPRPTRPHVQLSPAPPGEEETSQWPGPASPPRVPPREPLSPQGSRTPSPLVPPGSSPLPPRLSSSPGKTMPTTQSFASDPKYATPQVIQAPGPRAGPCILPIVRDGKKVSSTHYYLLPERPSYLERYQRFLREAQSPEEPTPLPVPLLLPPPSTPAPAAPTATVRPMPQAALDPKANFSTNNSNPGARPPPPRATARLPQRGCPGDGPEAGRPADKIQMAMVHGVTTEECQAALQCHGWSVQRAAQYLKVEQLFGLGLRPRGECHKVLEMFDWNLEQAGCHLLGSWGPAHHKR
Sequence of Epidermal growth factor receptor (P00533 whole entry): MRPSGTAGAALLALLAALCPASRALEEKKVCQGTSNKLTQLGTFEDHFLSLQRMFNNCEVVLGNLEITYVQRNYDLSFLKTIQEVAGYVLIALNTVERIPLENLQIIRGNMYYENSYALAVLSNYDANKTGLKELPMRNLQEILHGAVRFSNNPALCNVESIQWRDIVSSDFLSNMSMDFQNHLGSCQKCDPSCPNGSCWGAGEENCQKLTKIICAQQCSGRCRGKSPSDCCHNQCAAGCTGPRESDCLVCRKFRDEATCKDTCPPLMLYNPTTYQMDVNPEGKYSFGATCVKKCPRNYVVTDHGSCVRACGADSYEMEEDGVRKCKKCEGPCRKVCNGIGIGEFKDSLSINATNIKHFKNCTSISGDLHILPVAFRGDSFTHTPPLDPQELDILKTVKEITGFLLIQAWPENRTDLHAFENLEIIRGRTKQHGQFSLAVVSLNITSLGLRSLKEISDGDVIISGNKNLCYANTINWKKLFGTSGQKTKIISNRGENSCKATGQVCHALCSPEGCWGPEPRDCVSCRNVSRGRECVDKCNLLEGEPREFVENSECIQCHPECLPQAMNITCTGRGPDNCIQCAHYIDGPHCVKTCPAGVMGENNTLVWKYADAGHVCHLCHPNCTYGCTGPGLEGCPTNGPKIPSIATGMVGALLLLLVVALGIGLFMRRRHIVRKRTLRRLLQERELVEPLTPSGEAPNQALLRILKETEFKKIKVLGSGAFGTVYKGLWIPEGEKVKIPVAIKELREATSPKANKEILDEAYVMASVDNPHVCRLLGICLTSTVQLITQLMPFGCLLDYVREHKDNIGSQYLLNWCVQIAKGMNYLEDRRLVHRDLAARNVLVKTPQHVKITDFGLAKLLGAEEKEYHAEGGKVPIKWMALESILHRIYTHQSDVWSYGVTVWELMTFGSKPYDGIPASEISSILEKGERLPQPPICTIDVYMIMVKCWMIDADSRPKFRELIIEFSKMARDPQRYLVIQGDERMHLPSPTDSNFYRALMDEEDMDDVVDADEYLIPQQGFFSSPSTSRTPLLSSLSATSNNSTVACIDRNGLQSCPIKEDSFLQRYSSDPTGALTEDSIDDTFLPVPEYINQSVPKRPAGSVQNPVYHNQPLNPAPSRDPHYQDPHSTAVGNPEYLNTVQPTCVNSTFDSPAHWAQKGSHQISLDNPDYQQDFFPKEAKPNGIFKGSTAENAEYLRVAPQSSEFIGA

Question: Which INH [1] does the source give for CNC(=O)Nc1ccc2c(c1)CC[C@@]21OC(=O)N(CC(=O)N(Cc2ccc(F)cc2)[C@@H](C)C(F)(F)F)C1=O [A-485] here?
Answer: Its INH is 3.79 µM.

Question: What about the IC50 [2] of the same molecule?
Answer: Its IC50 is greater than 10000 nM.

Question: What about the IC50 [3] of the same molecule?
Answer: Its IC50 is greater than 10000 nM.

Question: And the EC50 [4]?
Answer: Its EC50 is greater than 10000 nM.

Question: What about the TGI [5] of the same molecule?
Answer: Its TGI is 54%.

Question: What about the IC50 [6] of the same molecule?
Answer: Its IC50 is greater than 10000 nM.

Question: What about the EC50 [7] of the same molecule?
Answer: The EC50 was 2950 nM.

Question: And the EC50 [8]?
Answer: The EC50 was 750 nM.

Question: And the EC50 [9]?
Answer: Its EC50 is 1050 nM.

Question: What about the EC50 [10] of the same molecule?
Answer: Its EC50 is greater than 10000 nM.

Question: What about the AUC at 168 h [11] of the same molecule?
Answer: The AUC at 168 h was 91.2 µg·h/mL.

Question: And the IC50 [12]?
Answer: The IC50 was greater than 10000 nM.

Question: And the IC50 [13]?
Answer: Its IC50 is greater than 10000 nM.

Question: And the EC50 [14]?
Answer: Its EC50 is 1090 nM.

Question: What about the T1/2 [15] of the same molecule?
Answer: The T1/2 was 8.85 min.

Question: What about the IC50 [16] of the same molecule?
Answer: The IC50 was greater than 10000 nM.

Question: And the AUC at 168 h [17]?
Answer: Its AUC at 168 h is 2950 µg·h/mL.

Question: And the EC50 [18]?
Answer: Its EC50 is greater than 10000 nM.

Question: What about the EC50 [19] of the same molecule?
Answer: Its EC50 is 1690 nM.

Question: And the inhibition at 10 µM [20]?
Answer: Its inhibition at 10 µM is -9%.

Question: And the IC50 [21]?
Answer: The IC50 was greater than 10000 nM.

Question: And the IC50 [22]?
Answer: Its IC50 is greater than 10000 nM.

Question: What about the EC50 [23] of the same molecule?
Answer: Its EC50 is greater than 10000 nM.

Question: And the EC50 [24]?
Answer: The EC50 was 620 nM.

Question: What about the EC50 [25] of the same molecule?
Answer: The EC50 was 540 nM.

Question: What about the EC50 [26] of the same molecule?
Answer: Its EC50 is greater than 10000 nM.
